The values that follow come from ChEMBL document CHEMBL1126142, “Potential antitumor agents. 64. Synthesis and antitumor evaluation of dibenzo[1,4]dioxin-1-carboxamides: a new class of weakly binding DNA-intercalating agents” (J Med Chem, 1992).

Active and inactive are the calls of the source. No cut-off for these calls is given here.

The subject of data set [1] is P388. Briefly: In vivo percentage increase in lifespan with compound after treating wild-type P388 murine leukemia cells with optimal dose; Not active. The conditions noted are these: Mus musculus. Format: functional, organism-based.
The next data set concerns Nucleic Acid. Briefly: Binding constant to poly[d(A-T)] by displacement of ethidium bromide. Format: nucleic-acid assay.
Data set [2] in a line: In vivo the optimal dose administered intraperitoneally to wild-type P388 murine leukemia cells. Format: functional, Mus musculus. A digest of the protocol:
(§1)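 Mice received 10^6 tumor cells intraperitoneally. After 24 h, drug was given ip as a solution in 0.1 mL 30% v/v EtOH/water on days 1, 5 and 9. The optimal dose is expressed as mg/kg per day. Groups were 6 mice, with tests in duplicate.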

The nature of data set [3]: Cytotoxicity measured on wild-type P388 murine leukemia cells. The class given is functional, cell-based. The conditions noted are these: Mus musculus. A digest of the protocol: (§2)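 A 96-well plate growth-inhibition assay in culture was run with full dose-response curves. IC50 was the drug concentration (μM) reducing cell growth to 50% of untreated controls. Values are means of three determinations. The P388/AMSA subline carries a structurally altered topoisomerase II.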

A short description of data set [4]: Lipophilicity (Rm). The class given is physicochemical. The following applies: AMSA internal standard. A digest of the protocol: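 Relative lipophilicity (Rm) was determined chromatographically using 4'-(9-acridinylamino)methanesulfonanilide (AMSA) as internal standard.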
A short description of data set [5]: In vivo percentage increase in lifespan with compound after treating wild-type P388 murine leukemia cells with optimal dose. Format: functional, Mus musculus. A digest of the protocol:
(§3)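 Mice bearing wild-type P388 leukemia, 10^6 cells inoculated intraperitoneally; drug given ip in 0.1 mL 30% v/v EtOH/water on days 1, 5 and 9, starting 24 h after inoculation. ILS = percentage increase in lifespan of treated over untreated tumor-bearing mice at the optimal dose (mg/kg per day); >20% counted significant. Groups of 6 mice, tests in duplicate.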

In data set [6] the test system is P388. Kind of data set: Inhibitory activity against mutant murine leukemia cell line P388/AMSA. The conditions noted are these: Mus musculus. The class given is functional, cell-based. A digest of the protocol: as §2
A short description of data set [7]: In vivo optimal dose administered intraperitoneally to wild-type P388 murine leukemia cells. The class given is functional, Mus musculus. A digest of the protocol:
as §1

Data set [8] concerns P388. Kind of data set: Inhibitory activity against P388 murine leukemia cell which is topoisomerase II enzyme and resistant to classical topo II Inhibitors. The conditions noted are these: Mus musculus. Format: functional, cell-based. A digest of the protocol: as §2
Data set [9] in a line: Percentage increase in lifespan with compound after treating wild-type P388 murine leukemia cells with optimal dose. Format: functional, Mus musculus. A digest of the protocol: as §3

The term ILS denotes the gain in survival time of treated over control animals, in per cent. As a reminder, the IC50 is the concentration needed to halve the response being measured. `Cc1ccc2c(c1)Oc1cccc(C(=O)NCCN(C)C)c1O2`: the ILS entry in the data set on P388 [1] was “inactive”. The same molecule showed a Log K with Nucleic Acid of 5.11. For the same molecule, the OD in data set [2] is 45 mg/kg. In data set [3], this molecule yielded an IC50 of 3300 nM. The molecule also returned a Rm in [4] of 0.2.

In the data set on Nucleic Acid, `CN(C)CCNC(=O)c1cccc2c1Oc1ccccc1O2` gave a Log K of 5.05. Also, in [5], the increase in life span (ILS) turned out to be 76%. Also, the IC50 is 1800 nM with P388 [6] and 3000 nM in data set [3]. Also, the OD in data set [7] was determined as 150 mg/kg. This molecule also registered a Rm in data set [4] of 0.01.

In the case of `CN(C)CCNC(=O)c1cccc2c1Oc1ncccc1O2`, the ILS result in the data set with P388 [1] is “inactive”. The IC50 came to 930 nM in the data set with P388 [8] and 830 nM in data set [3]. The molecule also came in with an OD in [2] of 65 mg/kg. This molecule had a Rm in [4] of -0.38.

In turn, `COc1cccc2c1Oc1c(cccc1C(=O)NCCN(C)C)O2` registered a Log K in the data set on Nucleic Acid of 5.55. In addition, in [9], the ILS is recorded as 45%. The IC50 with P388 [6] stood at 520 nM; in data set [3], 380 nM. The OD in [2] came to 45 mg/kg. This molecule also came in with a Rm in data set [4] of -0.02.

Turning to `Cc1cccc2c1Oc1c(cccc1C(=O)NCCN(C)C)O2`, the Log K with Nucleic Acid was 5.28. The ILS in data set [9] was found to be 144%. The IC50 with P388 [6] came out at 7700 nM; in data set [3], 250 nM. This molecule also yielded an OD in [2] of 100 mg/kg. In addition, in [4], the Rm came out at 0.09.

On to `CN(C)CCNC(=O)c1cccc2c1Oc1cc(Br)ccc1O2`, for which, in the data set with P388 [1], the ILS result was “inactive”. Moreover, the Log K in the data set on Nucleic Acid turned out to be 5.35. In addition, in data set [2], the OD was 150 mg/kg. In addition, 3000 nM corresponded to half-maximal inhibition in [3] (IC50). In data set [4], this molecule displayed a Rm of 0.18.

Take `CN(C)CCNC(=O)c1cccc2c1Oc1c(Br)cccc1O2`: the Log K in the data set with Nucleic Acid is 5.23. Moreover, the ILS in [9] stood at 154%. Also, the IC50 stood at 730 nM in the data set on P388 [6] and 210 nM in [3]. Also, the OD in data set [2] was found to be 100 mg/kg. In addition, the Rm in data set [4] is on record as -0.01.

In the case of `CN(C)CCNC(=O)c1cccc2c1Oc1cc([N+](=O)[O-])ccc1O2`, the Log K in the data set on Nucleic Acid was 5.64. Also, the increase in lifespan (ILS) in data set [9] is recorded as 96%. For the same molecule, in [2], the OD came out at 150 mg/kg. Besides, in data set [3], half-maximal inhibition (IC50) was put at 3700 nM. The molecule further registered a Rm in [4] of -0.14.

Take `CN(C)CCCCNC(=O)c1cccc2c1Oc1ccccc1O2`: in the data set with P388 [1], the ILS entry was “inactive”. The Log K with Nucleic Acid is 4.9. The OD in data set [7] amounted to 150 mg/kg. The molecule also registered a half-maximal inhibitory concentration (IC50) in [3] above 20000 nM. The Rm in [4] is listed as 0.13.

As for `CN(C)CCNC(=O)c1cccc2c1Oc1cccc(Cl)c1O2`, the ILS result in the data set on P388 [1] was “inactive”. Also, the Log K in the data set on Nucleic Acid came to 5.15. The same molecule returned an OD in data set [2] of 100 mg/kg. In addition, it took 1300 nM to reach half-maximal inhibition in data set [3] (IC50). In data set [4], this molecule registered a Rm of 0.21.

Regarding `CN(C)CCNC(=O)c1cccc2c1Oc1c(cccc1[N+](=O)[O-])O2`, the ILS entry with P388 [1] is “inactive”. In addition, the Log K in the data set on Nucleic Acid stood at 5.11. In addition, the IC50 in the data set on P388 [6] stood at 450 nM; in data set [3], 32 nM. Besides, the OD in data set [2] was determined as 20 mg/kg. Besides, in [4], the Rm is on record as -0.28.

Regarding `CN(C)CCNC(=O)c1ccc2c(c1)Oc1ccc(C(=O)NCCN(C)C)cc1O2`, the ILS result in the data set on P388 [1] was “inactive”. Also, the Log K in the data set with Nucleic Acid was found to be 6.81. The OD in [2] was 225 mg/kg. The molecule also had an IC50 in data set [3] above 10000 nM. The Rm in data set [4] is given as -1.21.

As to `Cc1cccc2c1Oc1cccc(C(=O)NCCN(C)C)c1O2`, the ILS entry with P388 [1] is “inactive”. In the data set on Nucleic Acid, this molecule registered a Log K of 5.26. This molecule also showed an OD in [2] of 45 mg/kg. The same molecule came in with a half-maximal inhibitory concentration (IC50) in data set [3] of 2100 nM. The same molecule came in with a Rm in data set [4] of 0.14.

For `CN(C)CCNC(=O)c1ccc2c(c1)Oc1ccccc1O2`, the ILS entry in the data set on P388 [1] is “inactive”. The Log K in the data set with Nucleic Acid is 4.84. The same molecule gave an OD in [2] of 150 mg/kg. For the same molecule, in [3], the midpoint of inhibition, the IC50, lay at 5800 nM. This molecule displayed a Rm in [4] of 0.11.

`CN(C)CCNC(=O)c1cccc2c1Oc1cccnc1O2`: the ILS entry in the data set on P388 [1] is “inactive”. Besides, the Log K in the data set on Nucleic Acid came to 4.73. In addition, in [2], the OD amounted to 100 mg/kg. Moreover, the 50% inhibitory concentration (IC50) in data set [3] was determined as 8000 nM. This molecule also displayed a Rm in data set [4] of -0.49.

`CN(C)CCNC(=O)c1cccc2c1Oc1c(cccc1C(=O)NCCN(C)C)O2`: in the data set with P388 [1], the ILS entry was “inactive”. In addition, the Log K in the data set on Nucleic Acid is 4.48. Besides, in [2], the OD stood at 100 mg/kg. This molecule showed an IC50 in [3] of 720 nM. In addition, the Rm in [4] is -0.68.

Regarding `CN(C)CCNC(=O)c1cccc2c1Oc1cc(Cl)c(Cl)cc1O2`, the ILS entry with P388 [1] is “inactive”. For the same molecule, the values for the 50% inhibitory concentration (IC50) (with P388 [8]; in data set [3]) were 830 nM and 5130 nM, respectively. The molecule also came in with an OD in [2] of 150 mg/kg. Besides, the Rm in data set [4] is reported as 0.25.

For the molecule `CN(C)CCNC(=O)c1cccc2c1Oc1ccc(Cl)cc1O2`, the ILS entry in the data set on P388 [1] is “inactive”. This molecule also returned a Log K with Nucleic Acid of 5.11. The molecule also yielded an OD in data set [2] of 100 mg/kg. The molecule also registered an IC50 in [3] of 1600 nM. In data set [4], this molecule gave a Rm of 0.1.

Molecule `CN(C)CCNC(=O)c1cccc2c1Oc1c(Cl)cccc1O2` came in with a Log K in the data set with Nucleic Acid of 5.48. For the same molecule, the increase in lifespan (ILS) in data set [9] was 106%. Also, the figures for the IC50 (in the data set with P388 [6]; in [3]) were 2600 nM and 230 nM, respectively. The molecule also gave an OD in [2] of 100 mg/kg. Moreover, the Rm in data set [4] is on record as -0.01.

Regarding `CN(C)CCNC(=O)c1cccc2c1Oc1ccc([N+](=O)[O-])cc1O2`, the Log K in the data set on Nucleic Acid is 5.64. The ILS in data set [9] worked out at 96%. Moreover, the OD in [2] was 150 mg/kg. In addition, half-maximal inhibition in data set [3] (IC50) required 6000 nM. This molecule had a Rm in data set [4] of -0.14.

Take `CN(C)CCNC(=O)c1cccc2c1Oc1ccc(Br)cc1O2`: in the data set with P388 [1], the ILS result is “inactive”. Further, the Log K in the data set on Nucleic Acid amounted to 5.34. The molecule further showed an OD in data set [2] of 100 mg/kg. Further, the IC50 in data set [3] is 1900 nM. Also, in data set [4], the Rm is 0.18.

On to `COc1cccc2c1Oc1cccc(C(=O)NCCN(C)C)c1O2`, for which the ILS result with P388 [1] was “inactive”. Besides, the Log K with Nucleic Acid turned out to be 5.18. Also, the OD in data set [2] worked out at 100 mg/kg. This molecule gave a concentration for half-maximal inhibition (IC50) in [3] of 1600 nM. The Rm in [4] is listed as -0.19.

Consider `CN(C)CCNC(=O)c1cc([N+](=O)[O-])cc2c1Oc1ccccc1O2`, for which the ILS result in the data set with P388 [1] is “inactive”. Also, the Log K with Nucleic Acid was 5.37. The OD in [2] turned out to be 225 mg/kg. This molecule came in with an IC50 in [3] of 1700 nM. Further, in data set [4], the Rm is recorded as -0.16.

For the molecule `CN(C)CCNC(=O)c1cccc2c1Oc1cccc([N+](=O)[O-])c1O2`, the ILS result with P388 [1] was “inactive”. For the same molecule, the Log K in the data set on Nucleic Acid was determined as 5.06. The OD in data set [2] was determined as 150 mg/kg. For the same molecule, the IC50 in data set [3] was determined as 2500 nM. The same molecule had a Rm in data set [4] of -0.2.
